# Assay results from the RNAGym collection of RNA variant scans (doi:10.1126/science.aae0568).
# Variants at the floor of the assay were thinned out.
# B1: tRNA (parent)
# chain: GUUCCGUUGGCGUAAUGGUAACGCGUCUCCCUCCUAAGGAGAAGACUGCGGGUUCGAGUCCCGUACGGAACG
# Variants of: B1
# Test: yeast fitness relative to wild type (ratio to wild type); higher = fitter; tRNA-Arg(CCU), competitive growth, 37 C, YPD
# Summary of the method: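 A pool of Saccharomyces cerevisiae strains, each with a tRNA-Arg(CCU) gene variant at the native genomic locus, was competed in YPD at 37°C for 24 hours across six parallel replicates. The variants had been chemically synthesised at a 3% per-site mutation rate over 69 sites, and gene amplicons before and after competition were read by 100-nucleotide paired-end sequencing. Darwinian fitness relative to wild type rested on changes in genotype frequencies. Genotypes required ≥ 100 starting reads, and estimates < 0.5 were set to 0.5.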
row,Variant,yeast fitness
1,A20G C29G G68A,≤ 0.5
2,U19A U54A,0.706
3,U19G C34A G50A,≤ 0.5
4,U19C C33G C34U U54A C66U,0.524
5,A20C A57C C60A,≤ 0.5
6,U19A A45U C46U,1.07
7,A20G C31U A42U C46U C66G,0.714
8,A20G A43U U64C,0.704
9,A20C G39C,0.723
10,U19C C31G U53G U54A A57U,0.653
11,A20U A21G C27G,≤ 0.5
12,A20G C29G G50A A70U,≤ 0.5
13,U19G C22G C34U G68C,≤ 0.5
14,A20G C31A C34G A45U,≤ 0.5
15,A20G C27A A40G A45C,≤ 0.5
16,A20C C27U C34G C61U C62G,0.616
17,A20G C60U A69U,0.592
18,U19A U47A G52C,≤ 0.5
19,U19G U32G G51C A57U,≤ 0.5
20,U19G A20U,0.955
21,A20G G44A,0.962
22,A20G G56C G68C,0.6
23,U19C C46G A65G,0.716
24,U19G C22U G52A,≤ 0.5

row,Variant,yeast fitness
1,A20C G56A A65G C66U,0.562
2,U19A C24G C29U G52C U64G,≤ 0.5
3,A20G C22G G38A,0.539
4,A20G C24A A70U,0.546
5,A20G A43U,1.03
6,U19A G38C G56C,≤ 0.5
7,A20G A37C A40G C49U,≤ 0.5
8,A20U A21G C61U,≤ 0.5
9,U19C C27G C30U,0.55
10,U19A C30G A40C C62G C66G A69C,≤ 0.5
11,A20C A36G G48A C49U,≤ 0.5
12,A20C C27U C66U G67C,≤ 0.5
13,A20G G48C,1
14,A20C U64A G67A,≤ 0.5
15,U19G U47C U64G,0.536
16,A20G G23A G38A,≤ 0.5
17,A20G U64G G68A A70C,≤ 0.5
18,A20G A36C C49G U54C,≤ 0.5
19,U19A C27G C31U A69U,≤ 0.5
20,U19C U26G A57G,≤ 0.5
21,U19C G50A,0.833
22,U19A G56A,1
23,U19G A43U G51U A65G G68A,≤ 0.5
24,A20C G48C A57G G63A,≤ 0.5

row,Variant,yeast fitness
1,A20G G58C,1
2,A20G A57G C62U A69G,0.772
3,A20C C60U A69U,0.617
4,A20C A43C C49A U54A G58A C60A,≤ 0.5
5,U19A C24A C30G C34U G52C,≤ 0.5
6,A20U A21C C27A A45G,≤ 0.5
7,U19C G23A G38A,0.634
8,U19G U47C C66U,0.786
9,A20G G25A C31G C62A,≤ 0.5
10,U19C C29A G39C A57G C61U C66U,≤ 0.5
11,U19A C27G G63C,0.754
12,U19G G39A A40G,0.56
13,U19A C29G U54C,≤ 0.5
14,U19G A37G A65U,0.61
15,U19C G50A C55A,≤ 0.5
16,A20G C31U A57C U64A G68A,≤ 0.5
17,U19G A42U,0.991
18,U19C G51C,0.519
19,U19A C30A A43G C49U G51U C55A,0.528
20,U19C A70C,1.03
21,U19C A70U,0.953
22,U19A C46U C49G,1.07
23,U19C C61G,0.691
24,U19C C24A U47C,≤ 0.5

row,Variant,yeast fitness
1,A20C G52C,0.583
2,A20G A21G C24U U59C C62A,≤ 0.5
3,A20G C31U C46G,0.649
4,A20C G67U,0.754
5,A20C C24G C33G A42U A57C G67C,0.645
6,U19C U28C C49A,0.584
7,A20G A57C C62G C66G,≤ 0.5
8,A20C C27A G52A,≤ 0.5
9,A20C A21G A57G,0.744
10,A20G C24G C66U,0.527
11,U19A C27A C46A,0.506
12,U19A C27U A65U,0.717
13,U19C G48C C66U,0.712
14,U19C A36G,1.01
15,A20C A21G G50C A65C,≤ 0.5
16,A20C U59C A69C,0.705
17,A20G C27U U28G,0.565
18,A20C C24U G68C,0.542
19,A20G G50C G63C G67C,≤ 0.5
20,U19C G58C C61U C66U,0.529
21,U19A C27A C46A G67A,≤ 0.5
22,A20C G41C C66G,≤ 0.5
23,U19A C46U G67A,0.957
24,A20C C46A C49G G63A,≤ 0.5

row,Variant,yeast fitness
1,A20G A65U G68C,0.556
2,A20G G67A A69C,0.563
3,A20G A57C,0.642
4,A20G A42C A45C,≤ 0.5
5,A20G U28G C31U,0.588
6,A20G G38C A45C G51A,≤ 0.5
7,A20C C27U A36G,0.62
8,A20G C22U G51C,≤ 0.5
9,A20G C27A C31A,≤ 0.5
10,U19C C49G,1.14
11,A20G A21U A70U,≤ 0.5
12,U19G C55G A69U,0.54
13,A20G G23C A69C,≤ 0.5
14,A20C C30A C33U C34U C49A C62G,≤ 0.5
15,U19C A69C,0.991
16,U19C A69G,0.788
17,A20C G41A G58U,0.706
18,A20C U26G,0.572
19,U19G U64C,0.841
20,A20C C31G G48A G50C C60G,0.722
21,A20G C55U,0.82
22,U19C A42G C46A C55G,≤ 0.5
23,U19C U35C C49U C61G,≤ 0.5
24,A20G C46G C49G,0.565

row,Variant,yeast fitness
1,U19C C34U A43U G52C,≤ 0.5
2,A20G U54C A70C,0.578
3,U19C C22G C34G A70U,≤ 0.5
4,A20C G39C G41A,0.652
5,A20C C29G G51A,0.646
6,U19G A43U C66A,0.6
7,A20C C24A C27A A36C,≤ 0.5
8,U19C C27A C30G A45C,≤ 0.5
9,U19C A37G G58C C61U U64C,≤ 0.5
10,A20C C34G A69U,0.549
11,A20G C24U G25A U35A C60U A70G,0.655
12,U19C A42U C46U C55G,≤ 0.5
13,A20G C34U,0.777
14,A20G C34G,0.68
15,U19C A42U C46U C55G G63C,≤ 0.5
16,U19A C29U C55A A57C U59C,≤ 0.5
17,U19G U28G,0.551
18,A20U A21C G67A,≤ 0.5
19,U19C C46U A69C,0.724
20,A20C C24U C31G A37U C60G,≤ 0.5
21,U19C U28A G38C G44C C46A,0.572
22,A20C A37G C49G U53A C60U A69C,0.57
23,A20G C49U C61G,0.617
24,U19G G41A G48C C49U A57C A70U,≤ 0.5

row,Variant,yeast fitness
1,A20C A42C A45C G48A,0.565
2,U19C C27U C33U A40C C55A A65G,≤ 0.5
3,A20G A21G C29G,0.543
4,A20G C60U,0.744
5,A20G C22G U54A,≤ 0.5
6,A20C C24G C27U C31G U54C A65C,≤ 0.5
7,A20C G25C G38C A43G,≤ 0.5
8,A20G C34U A40U A42U,≤ 0.5
9,A20C C30A A65C,0.583
10,A20C C30G C33G,≤ 0.5
11,A20C U32A C34G A37U,≤ 0.5
12,U19C A21G U26G G48C,0.624
13,A20C U32A C34G A57C C66U,≤ 0.5
14,A20C A43C A69U A70C,0.725
15,A20G G56A A57C,0.574
16,U19G G41C C66U,≤ 0.5
17,U19G C61G,0.575
18,A20C A21C C27U C46A,0.6
19,A20G C24A C49U C66U A70C,≤ 0.5
20,A20G C24A A42U,0.546
21,A20G G38C C46U G63U,≤ 0.5
22,U19C A65G,1
23,A20C C31A,0.79
